Measurements: ChEMBL document CHEMBL1121529, “Synthesis of [82Br]bromperidol and preliminary tissue distribution studies in the rat” (J Med Chem, 1980)

Experiments:
Design in all cases: dose 0.2 mg/kg, route intravenous
[1] = test system: Rattus norvegicus; assay: Tested for the tissue distribution of Br activity at 30 min in lung following intravenous injection in rat at the dose of 0.2 mg/kg; assay type: ADME, organism-based; conditions: in vivo, 0.5 h
Procedure, shortened: (§1)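 Male Sprague-Dawley rats (300-320 g, fed ad libitum) anesthetized with sodium pentobarbital 45 mg/kg, then given an iv bolus into the jugular vein of 19-22 µCi (0.2 mg/kg) [82Br]bromperidol in propylene glycol-ethanol-water (40:20:40), pH 4. Rats serially sacrificed by cardiac puncture. Organs counted 100 s at ~12 000 cpm with decay correction. Values are % dose/g, mean and SD of three.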

[2] = test system: Rattus norvegicus; assay: Tested for the tissue distribution of Br activity at 120 min in lung following intravenous injection in rat at the dose of 0.2 mg/kg; assay type: ADME, organism-based; conditions: in vivo, 2 h; procedure, shortened: as §1
[3] = test system: Rattus norvegicus; assay: Tested for the tissue distribution of Br activity at 60 min in brain following intravenous injection in rat at the dose of 0.2 mg/kg; assay type: ADME, organism-based; conditions: in vivo, 1 h; procedure, shortened: as §1
[4] = test system: Rattus norvegicus; assay: Tested for the tissue distribution of Br activity at 30 min in brain following intravenous injection in rat at the dose of 0.2 mg/kg; assay type: ADME, organism-based; conditions: in vivo, 0.5 h; procedure, shortened: as §1
[5] = test system: Rattus norvegicus; assay: Tested for the tissue distribution of Br activity at 45 min in kidney following intravenous injection in rat at the dose of 0.2 mg/kg; assay type: ADME, organism-based; conditions: in vivo, 0.75 h; procedure, shortened: as §1
[6] = test system: Rattus norvegicus; assay: Tested for the tissue distribution of Br activity at 45 min in lung following intravenous injection in rat at the dose of 0.2 mg/kg; assay type: ADME, organism-based; conditions: in vivo, 0.75 h; procedure, shortened: as §1
[7] = test system: Rattus norvegicus; assay: Tested for the tissue distribution of Br activity at 120 min in kidney following intravenous injection in rat at the dose of 0.2 mg/kg; assay type: ADME, organism-based; conditions: in vivo, 2 h; procedure, shortened: as §1
[8] = test system: Rattus norvegicus; assay: Tested for the tissue distribution of Br activity at 120 min in liver following intravenous injection in rat at the dose of 0.2 mg/kg; assay type: ADME, organism-based; conditions: in vivo, 2 h; procedure, shortened: as §1
[9] = test system: Rattus norvegicus; assay: Tested for the tissue distribution of Br activity at 30 min in blood following intravenous injection in rat at the dose of 0.2 mg/kg; assay type: ADME, organism-based; conditions: in vivo, 0.5 h; procedure, shortened: as §1
[10] = test system: Rattus norvegicus; assay: Tested for the tissue distribution of Br activity at 45 min in liver following intravenous injection in rat at the dose of 0.2 mg/kg; assay type: ADME, organism-based; conditions: in vivo, 0.75 h; procedure, shortened: as §1
[11] = test system: Rattus norvegicus; assay: Tested for the tissue distribution of Br activity at 15 min in lungs following intravenous injection in rat at the dose of 0.2 mg/kg; assay type: ADME, organism-based, Lung; conditions: in vivo, 0.25 h; procedure, shortened: as §1
[12] = test system: Rattus norvegicus; assay: Tested for the tissue distribution of Br activity at 60 min in lung following intravenous injection in rat at the dose of 0.2 mg/kg; assay type: ADME, organism-based; conditions: in vivo, 1 h; procedure, shortened: as §1
[13] = test system: Rattus norvegicus; assay: Tested for the tissue distribution of Br activity at 30 min in kidney following intravenous injection in rat at the dose of 0.2 mg/kg; assay type: ADME, organism-based; conditions: in vivo, 0.5 h; procedure, shortened: as §1
[14] = test system: Rattus norvegicus; assay: Tested for the tissue distribution of Br activity at 60 min in blood following intravenous injection in rat at the dose of 0.2 mg/kg; assay type: ADME, organism-based; conditions: in vivo, 1 h; procedure, shortened: as §1
[15] = test system: Rattus norvegicus; assay: Tested for the tissue distribution of Br activity at 60 min in liver following intravenous injection in rat at the dose of 0.2 mg/kg; assay type: ADME, organism-based; conditions: in vivo, 1 h; procedure, shortened: as §1
[16] = test system: Rattus norvegicus; assay: Tested for the tissue distribution of Br activity at 30 min in liver following intravenous injection in rat at the dose of 0.2 mg/kg; assay type: ADME, organism-based; conditions: in vivo, 0.5 h; procedure, shortened: as §1
[17] = test system: Rattus norvegicus; assay: Tested for the tissue distribution of Br activity at 15 min in kidney following intravenous injection in rat at the dose of 0.2 mg/kg; assay type: ADME, organism-based; conditions: in vivo, 0.25 h; procedure, shortened: as §1
[18] = test system: Rattus norvegicus; assay: Tested for the tissue distribution of Br activity at 60 min in kidney following intravenous injection in rat at the dose of 0.2 mg/kg; assay type: ADME, organism-based; conditions: in vivo, 1 h; procedure, shortened: as §1
[19] = test system: Rattus norvegicus; assay: Tested for the tissue distribution of Br activity at 15 min in blood following intravenous injection in rat at the dose of 0.2 mg/kg; assay type: ADME, organism-based; conditions: in vivo, 0.25 h; procedure, shortened: as §1
[20] = test system: Rattus norvegicus; assay: Tested for the tissue distribution of Br activity at 15 min in liver following intravenous injection in rat at the dose of 0.2 mg/kg; assay type: ADME, organism-based; conditions: in vivo, 0.25 h; procedure, shortened: as §1
[21] = test system: Rattus norvegicus; assay: Tested for the tissue distribution of Br activity at 45 min in brain following intravenous injection in rat at the dose of 0.2 mg/kg; assay type: ADME, organism-based; conditions: in vivo, 0.75 h; procedure, shortened: as §1
[22] = test system: Rattus norvegicus; assay: Tested for the tissue distribution of Br activity at 120 min in brain following intravenous injection in rat at the dose of 0.2 mg/kg; assay type: ADME, organism-based; conditions: in vivo, 2 h; procedure, shortened: as §1
[23] = test system: Rattus norvegicus; assay: Tested for the tissue distribution of Br activity at 120 min in blood following intravenous injection in rat at the dose of 0.2 mg/kg; assay type: ADME, organism-based; conditions: in vivo, 2 h; procedure, shortened: as §1
[24] = test system: Rattus norvegicus; assay: Tested for the tissue distribution of Br activity at 45 min in blood following intravenous injection in rat at the dose of 0.2 mg/kg; assay type: ADME, organism-based; conditions: in vivo, 0.75 h; procedure, shortened: as §1
[25] = test system: Rattus norvegicus; assay: Tested for the tissue distribution of Br activity at 15 min in brain following intravenous injection in rat at the dose of 0.2 mg/kg; assay type: ADME, organism-based; conditions: in vivo, 0.25 h; procedure, shortened: as §1

Structure (SMILES): O=C(CCCN1CCC(O)(c2ccc(Br)cc2)CC1)c1ccc(F)cc1 [BROMPERIDOL]
- Dose/g [1]: 3.17%
- Dose/g [2]: 1.23%
- Dose/g [3]: 0.32%
- Dose/g [4]: 0.41%
- Dose/g [5]: 1.03%
- Dose/g [6]: 2.75%
- Dose/g [7]: 0.61%
- Dose/g [8]: 1.44%
- Dose/g [9]: 0.14%
- Dose/g [10]: 1.7%
- Dose/g [11]: 5.07%
- Dose/g [12]: 2.25%
- Dose/g [13]: 1.2%
- Dose/g [14]: 0.14%
- Dose/g [15]: 1.58%
- Dose/g [16]: 1.66%
- Dose/g [17]: 1.63%
- Dose/g [18]: 0.93%
- Dose/g [19]: 0.15%
- Dose/g [20]: 1.53%
- Dose/g [21]: 0.41%
- Dose/g [22]: 0.2%
- Dose/g [23]: 0.12%
- Dose/g [24]: 0.14%
- Dose/g [25]: 0.58%
